In ChEMBL document CHEMBL3351588, “Design, synthesis and biological evaluation of N-alkyl or aryl substituted isoindigo derivatives as potential dual cyclin-dependent kinase 2 (CDK2)/glycogen synthase kinase 3β (GSK-3β) phosphorylation inhibitors” (Eur J Med Chem, 2014):
Active and inactive are the calls of the source. The calls are words filed in the database; no cut-off is given here.

Tests used:
K562 [1] = experiment: Induction of cell cycle arrest in human K562 cells assessed as accumulation at G2/M phase at 20 uM after 24 hrs by propidium iodide staining based flow cytometry (reference value: 18.96%); type: functional
K562 [2] = experiment: Induction of cell cycle arrest in human K562 cells assessed as accumulation at S phase after 24 hrs by propidium iodide staining based flow cytometry; type: functional
K562 [3] = experiment: Induction of apoptosis in human K562 cells assessed as necrotic cells level at 5 uM after 24 hrs by Annexin V-FITC/propidium iodide staining based flow cytometry (reference value: 0.0%); type: functional
In short: (§1)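 K562 cells exposed for 24 h or 48 h to 0, 5.0, 10.0, 15.0, 20.0 or 30.0 µM; vehicle DMSO 0.5% v/v. Cells stained with FITC-Annexin V, then counterstained with PI, and analysed by FACScan flow cytometry. Quadrants: Annexin V−/PI− viable; Annexin V+/PI− early apoptotic; Annexin V+/PI+ late apoptotic/necrotic.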

K562 [4] = experiment: Induction of cell cycle arrest in human K562 cells assessed as accumulation at S phase at 5 uM after 24 hrs by propidium iodide staining based flow cytometry (reference value: 44.90%); type: functional
K562 [5] = experiment: Induction of apoptosis in human K562 cells assessed as early apoptotic cells level at 30 uM after 24 hrs by Annexin V-FITC/propidium iodide staining based flow cytometry (reference value: […]); type: functional
K562 [6] = experiment: Induction of cell morphological changes in human K562 cells assessed as nuclei compaction at 5 to 30 uM after 24 hrs by Hoechst 33342/propidium iodide staining based inverted fluorescence microscopy; type: functional
In short: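 Cells treated for 24 h with 5.0–30.0 μM or with 0.5% DMSO, then collected and washed with PBS. Stained with Hoechst 33342 (5.0 μg/mL, 10 min, 37 °C), then with PI (10.0 μg/mL, 10 min, room temperature, dark). Nuclei scored by fluorescence microscopy as condensed/bright, fragmented, or PI-positive.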

K562 [7] = experiment: Induction of cell cycle arrest in human K562 cells assessed as accumulation at S phase at 20 uM after 24 hrs by propidium iodide staining based flow cytometry (reference value: 44.90%); type: functional
K562 [8] = experiment: Induction of apoptosis in human K562 cells assessed as necrotic cells level at 30 uM after 24 hrs by Annexin V-FITC/propidium iodide staining based flow cytometry (reference value: 0.0%); type: functional; in short: as §1
K562 [9] = experiment: Induction of apoptosis in human K562 cells assessed as viable cells level at 15 uM after 48 hrs by Annexin V-FITC/propidium iodide staining based flow cytometry (reference value: 99.21%); type: functional; in short: as §1
K562 [10] = experiment: Induction of apoptosis in human K562 cells assessed as necrotic cells level at 20 uM after 24 hrs by Annexin V-FITC/propidium iodide staining based flow cytometry (reference value: 0.0%); type: functional; in short: as §1
K562 [11] = experiment: Induction of apoptosis in human K562 cells assessed as viable cells level at 10 uM after 48 hrs by Annexin V-FITC/propidium iodide staining based flow cytometry (reference value: 99.21%); type: functional; in short: as §1
K562 [12] = experiment: Induction of cell cycle arrest in human K562 cells assessed as accumulation at G0/G1 phase at 30 uM after 24 hrs by propidium iodide staining based flow cytometry (reference value: 36.14%); type: functional
K562 [13] = experiment: Induction of necrosis in human K562 cells after 48 hrs by Annexin V-FITC/propidium iodide staining based flow cytometry; type: functional, cell-based
K562 [14] = experiment: Induction of apoptosis in human K562 cells assessed as necrotic cells level at 5 uM after 48 hrs by Annexin V-FITC/propidium iodide staining based flow cytometry (reference value: 0.01%); type: functional; in short: as §1
K562 [15] = experiment: Induction of apoptosis in human K562 cells assessed as early apoptotic cells level at 20 uM after 48 hrs by Annexin V-FITC/propidium iodide staining based flow cytometry (reference value: 0.24%); type: functional; in short: as §1
K562 [16] = experiment: Induction of apoptosis in human K562 cells assessed as viable cells level at 30 uM after 48 hrs by Annexin V-FITC/propidium iodide staining based flow cytometry (reference value: 99.21%); type: functional; in short: as §1
K562 [17] = experiment: Induction of apoptosis in human K562 cells assessed as necrotic cells level at 20 uM after 48 hrs by Annexin V-FITC/propidium iodide staining based flow cytometry (reference value: 0.01%); type: functional; in short: as §1
K562 [18] = experiment: Induction of apoptosis in human K562 cells after 48 hrs by Annexin V-FITC/propidium iodide staining based flow cytometry; type: functional, cell-based; in short: as §1
K562 [19] = experiment: Induction of apoptosis in human K562 cells assessed as viable cells level at 20 uM after 24 hrs by Annexin V-FITC/propidium iodide staining based flow cytometry (reference value: 97.64%); type: functional; in short: as §1
K562 [20] = experiment: Reduction in cyclin A protein expression in human K562 cells at 5 to 30 uM after 24 hrs by Western blotting method; type: functional, cell-based
K562 [21] = experiment: Induction of cell cycle arrest in human K562 cells assessed as accumulation at G0/G1 phase at 20 uM after 24 hrs by propidium iodide staining based flow cytometry (reference value: 36.14%); type: functional
K562 [22] = experiment: Induction of apoptosis in human K562 cells assessed as late apoptotic cells level at 15 uM after 24 hrs by Annexin V-FITC/propidium iodide staining based flow cytometry (reference value: 0.79%); type: functional; in short: as §1
MGC-803 = experiment: Cytotoxicity against human MGC803 cells after 48 hrs by SRB assay; type: functional, cell-based; conditions: MGC-803, 48 h
In short: (§2)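 Cells seeded at 5 × 10³ per well and allowed to attach for 12 h, then exposed to a range of drug concentrations in their own medium for 48 h. Fixed with ice-cold TCA for 1 h at 4 °C, washed, then stained with 0.4% SRB for 30 min at room temperature. IC50 is the mean of three independent experiments.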

L1210 = experiment: Cytotoxicity against mouse L1210 cells after 48 hrs by SRB assay; type: functional, cell-based; conditions: L1210, 48 h; in short: as §2
K562 [23] = experiment: Induction of apoptosis in human K562 cells assessed as late apoptotic cells level at 20 uM after 48 hrs by Annexin V-FITC/propidium iodide staining based flow cytometry (reference value: 0.54%); type: functional; in short: as §1
K562 [24] = experiment: Induction of apoptosis in human K562 cells assessed as late apoptotic cells level at 30 uM after 24 hrs by Annexin V-FITC/propidium iodide staining based flow cytometry (reference value: 0.79%); type: functional; in short: as §1
K562 [25] = experiment: Induction of apoptosis in human K562 cells assessed as late apoptotic cells level at 15 uM after 48 hrs by Annexin V-FITC/propidium iodide staining based flow cytometry (reference value: 0.54%); type: functional; in short: as §1
K562 [26] = experiment: Induction of apoptosis in human K562 cells assessed as early apoptotic cells level at 20 uM after 24 hrs by Annexin V-FITC/propidium iodide staining based flow cytometry (reference value: […]); type: functional
K562 [27] = experiment: Induction of apoptosis in human K562 cells assessed as early apoptotic cells level at 5 uM after 48 hrs by Annexin V-FITC/propidium iodide staining based flow cytometry (reference value: 0.24%); type: functional; in short: as §1
K562 [28] = experiment: Induction of cell cycle arrest in human K562 cells assessed as accumulation at G2/M phase at 30 uM after 24 hrs by propidium iodide staining based flow cytometry (reference value: 18.96%); type: functional
K562 [29] = experiment: Induction of cell cycle arrest in human K562 cells assessed as reduction in accumulation at G2/M phase after 24 hrs by propidium iodide staining based flow cytometry; type: functional

COc1ccc(N2C(=O)/C(=C3/C(=O)Nc4ccccc43)c3ccccc32)cc1
Activity (K562 [1]): 11.65% | Activity (K562 [2]): Dose-dependent effect | Activity (K562 [3]): 0% | Activity (K562 [4]): 46.03% | Activity (K562 [5]): 23% | Activity (K562 [6]): Active | Activity (K562 [7]): 56.34% | Activity (K562 [8]): 0% | Activity (K562 [9]): 95.68% | Activity (K562 [10]): 0.01% | Activity (K562 [11]): 96.91% | Activity (K562 [12]): 25.43% | Activity (K562 [13]): Dose-dependent effect | Activity (K562 [14]): 0% | Activity (K562 [15]): 5.51% | Activity (K562 [16]): 62.69% | Activity (K562 [17]): 0.51% | Activity (K562 [18]): Dose-dependent effect | Activity (K562 [19]): 72.9% | inhibition (K562 [20]): Dose-dependent effect | Activity (K562 [21]): 32.01% | Activity (K562 [22]): 4.48% | IC50 (MGC-803): 122 µM | IC50 (L1210): 102 µM | Activity (K562 [23]): 11.56% | Activity (K562 [24]): 20.02% | Activity (K562 [25]): 2.2% | Activity (K562 [26]): 14.44% | Activity (K562 [27]): 1.46% | Activity (K562 [28]): 11.8% | Activity (K562 [29]): Dose-dependent effect
